Assays:
[1] = tested on: AoiQ-FDH; experiment: flavin reductase activity, NADH consumption; format: biochemical, Aspergillus oryzae; settings: no flavin reductase added; copurified FAD
How it was run: (§1)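 Enzyme is the FDH domain of AoiQ, expressed as a standalone protein apart from its methyltransferase domain. Flavin reductase activity was followed by consumption of NADH or NADPH, with no exogenous flavin reductase added. Steady-state KM, kcat and kcat/KM were reported for each nicotinamide cofactor.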

[2] = tested on: AoiQ-FDH; experiment: flavin reductase activity, NADPH consumption; format: biochemical, Aspergillus oryzae; settings: no flavin reductase added; copurified FAD
How it was run: as §1

Row | SMILES | Km [1] [µM] | Km [2] [µM]
1 | NC(=O)C1=CN([C@@H]2O[C@H](COP(=O)(O)OP(=O)(O)OC[C@H]3O[C@@H](n4cnc5c(N)ncnc54)[C@H](O)[C@@H]3O)[C@@H](O)[C@H]2O)C=CC1 [NADH] | 43.5 ± 3.6 | 
2 | NC(=O)C1=CN([C@@H]2O[C@H](COP(=O)(O)OP(=O)(O)OC[C@H]3O[C@@H](n4cnc5c(N)ncnc54)[C@H](OP(=O)(O)O)[C@@H]3O)[C@@H](O)[C@H]2O)C=CC1 [NADPH] |  | 30.5 ± 6
